Results as given in ChEMBL document CHEMBL1148329, “Synthesis and structure-activity studies on N-[5-(1H-imidazol-4-yl)-5,6,7,8-tetrahydro-1-naphthalenyl]methanesulfonamide, an imidazole-containing alpha(1A)-adrenoceptor agonist” (J Med Chem, 2004).

How the values were obtained:
[1] = target: T1, Alpha-1A adrenergic receptor (Oryctolagus cuniculus) (UniProt O02824); test: Efficacy relative to phenylephrine (PE) to constrict tissue containing the alpha-1A adrenergic receptor in rabbit urethra; type: functional, tissue-based
T1 sequence (whole entry): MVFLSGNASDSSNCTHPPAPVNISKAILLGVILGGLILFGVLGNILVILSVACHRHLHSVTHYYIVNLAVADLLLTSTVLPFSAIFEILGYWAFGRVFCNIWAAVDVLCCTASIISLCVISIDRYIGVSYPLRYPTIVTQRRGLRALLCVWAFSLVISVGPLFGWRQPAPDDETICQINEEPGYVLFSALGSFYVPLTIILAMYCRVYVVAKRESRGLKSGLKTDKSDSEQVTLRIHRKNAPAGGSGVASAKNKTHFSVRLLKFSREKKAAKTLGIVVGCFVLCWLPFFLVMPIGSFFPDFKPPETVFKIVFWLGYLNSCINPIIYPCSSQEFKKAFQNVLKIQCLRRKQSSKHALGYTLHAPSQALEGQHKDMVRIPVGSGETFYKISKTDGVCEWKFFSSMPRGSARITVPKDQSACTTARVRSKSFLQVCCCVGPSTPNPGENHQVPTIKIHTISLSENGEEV
Method in brief: (§1)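 α1-agonist dose–response curves in isolated tissue: rabbit urethra (α1A), rat spleen (α1B), rat aorta (α1D). Agonist potency and efficacy read from the concentration–response curves.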

[2] = target: T1, Alpha-1A adrenergic receptor (Oryctolagus cuniculus); test: Functional agonism of the compounds to constrict tissue containing the alpha-1A adrenergic receptor in rabbit urethra; type: tissue-based; method in brief: as §1
[3] = target: T2, Alpha-1D adrenergic receptor (Rattus norvegicus, UniProt P23944); test: In vitro binding affinity towards alpha-1D adrenergic receptor of rat clone in radioligand binding assay
T2 sequence (P23944 whole entry): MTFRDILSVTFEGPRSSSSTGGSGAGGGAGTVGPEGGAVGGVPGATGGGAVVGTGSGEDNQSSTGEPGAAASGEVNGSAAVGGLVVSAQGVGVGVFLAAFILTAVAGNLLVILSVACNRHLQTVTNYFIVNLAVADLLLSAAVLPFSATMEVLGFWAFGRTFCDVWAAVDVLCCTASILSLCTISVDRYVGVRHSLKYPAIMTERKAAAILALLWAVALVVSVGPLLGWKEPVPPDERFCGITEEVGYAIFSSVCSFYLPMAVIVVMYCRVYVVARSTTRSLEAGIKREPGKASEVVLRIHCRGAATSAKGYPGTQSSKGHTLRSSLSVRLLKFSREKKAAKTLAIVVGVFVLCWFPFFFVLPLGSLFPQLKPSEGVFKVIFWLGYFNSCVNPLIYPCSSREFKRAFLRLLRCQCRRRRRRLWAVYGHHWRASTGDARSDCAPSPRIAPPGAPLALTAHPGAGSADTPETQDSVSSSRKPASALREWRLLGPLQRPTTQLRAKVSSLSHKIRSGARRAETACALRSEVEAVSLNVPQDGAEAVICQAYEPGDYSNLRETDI
Method in brief: (§2)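 Radioligand binding at α1 subtypes: α1A from rat submaxillary gland, α1B hamster clone, α1D rat clone. Run essentially per an earlier method.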

[4] = target: T3, Alpha-1B adrenergic receptor (Mesocricetus auratus, UniProt P18841); test: In vitro binding affinity towards alpha-1B adrenergic receptor of hamster clone in radioligand binding assay; type: single protein; method in brief: as §2
T3 sequence (P18841 whole entry): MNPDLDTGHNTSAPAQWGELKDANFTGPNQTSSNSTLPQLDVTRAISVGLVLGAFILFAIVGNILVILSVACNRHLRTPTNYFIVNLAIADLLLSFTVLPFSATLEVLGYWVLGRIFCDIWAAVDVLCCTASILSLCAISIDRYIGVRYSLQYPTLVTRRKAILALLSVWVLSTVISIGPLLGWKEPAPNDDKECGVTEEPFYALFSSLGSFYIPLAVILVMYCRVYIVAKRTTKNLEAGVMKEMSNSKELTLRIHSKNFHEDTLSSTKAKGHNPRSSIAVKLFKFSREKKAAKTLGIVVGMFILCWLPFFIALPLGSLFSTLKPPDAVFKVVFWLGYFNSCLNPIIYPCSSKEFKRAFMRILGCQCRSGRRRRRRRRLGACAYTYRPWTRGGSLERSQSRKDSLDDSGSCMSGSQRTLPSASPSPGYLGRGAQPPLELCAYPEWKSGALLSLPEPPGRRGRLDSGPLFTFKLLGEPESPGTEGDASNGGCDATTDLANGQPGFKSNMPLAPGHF

[5] = target: T4, Alpha-1A adrenergic receptor (Rattus norvegicus, UniProt P43140); test: In vitro binding affinity towards alpha-1A adrenergic receptor of rat submaxillary gland in radioligand binding assay; method in brief: as §2
T4 sequence (P43140 whole entry): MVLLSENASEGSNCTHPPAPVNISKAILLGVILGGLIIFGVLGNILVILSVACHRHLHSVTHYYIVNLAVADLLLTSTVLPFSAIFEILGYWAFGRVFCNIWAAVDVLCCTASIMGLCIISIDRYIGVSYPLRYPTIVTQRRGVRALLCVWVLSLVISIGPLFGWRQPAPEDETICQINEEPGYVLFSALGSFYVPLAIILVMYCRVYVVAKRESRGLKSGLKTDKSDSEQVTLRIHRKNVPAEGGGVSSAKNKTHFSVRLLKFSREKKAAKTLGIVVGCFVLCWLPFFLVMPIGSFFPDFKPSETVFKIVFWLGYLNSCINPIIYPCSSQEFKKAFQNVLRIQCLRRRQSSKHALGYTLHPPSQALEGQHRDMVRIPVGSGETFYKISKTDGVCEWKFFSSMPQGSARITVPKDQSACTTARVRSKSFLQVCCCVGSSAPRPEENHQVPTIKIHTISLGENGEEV

[6] = target: Alpha adrenergic receptor 1A and 1B (Rattus norvegicus) (UniProt P15823+P43140); test: Selectivity is ratio of pKi (binding affinity) of alpha-1B receptor to that of alpha-1A receptor.; type: protein assay
Alpha adrenergic receptor 1A and 1B (Rattus norvegicus), sequence (P15823 whole entry, looked up, one chain of several): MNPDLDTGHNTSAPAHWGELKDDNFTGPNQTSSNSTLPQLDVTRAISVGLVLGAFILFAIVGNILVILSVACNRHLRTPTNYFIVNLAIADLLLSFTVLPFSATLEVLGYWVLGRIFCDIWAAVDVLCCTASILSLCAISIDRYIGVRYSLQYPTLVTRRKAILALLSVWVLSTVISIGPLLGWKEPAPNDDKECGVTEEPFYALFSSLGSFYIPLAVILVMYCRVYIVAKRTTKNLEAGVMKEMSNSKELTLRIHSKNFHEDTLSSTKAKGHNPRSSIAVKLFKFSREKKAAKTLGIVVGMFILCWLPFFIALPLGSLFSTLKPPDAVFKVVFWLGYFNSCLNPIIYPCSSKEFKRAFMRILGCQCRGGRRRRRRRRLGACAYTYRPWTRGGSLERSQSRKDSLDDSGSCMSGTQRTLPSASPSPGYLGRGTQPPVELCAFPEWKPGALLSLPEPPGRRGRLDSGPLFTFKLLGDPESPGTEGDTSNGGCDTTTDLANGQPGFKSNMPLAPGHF

[7] = target: Alpha adrenergic receptor 1A and 1D (Rattus norvegicus) (UniProt P23944+P43140); test: Selectivity is ratio of pKi (binding affinity) of Alpha-1D to that of alpha1A; type: protein assay
[8] = system: Canis familiaris; test: Uroselectivity was determined by measuring effective dose required for 20 mmHg increase of mean arterial pressure (MAP) in vivo in dog; type: functional, Canis lupus familiaris, Artery
Method in brief: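 Dog model recording intraurethral pressure (IUP) and mean arterial pressure (MAP) simultaneously. Increasing iv doses given, maximal effect of each dose taken. Doses giving a 5 mmHg rise in IUP (ED Δ5) or 20 mmHg rise in MAP (ED Δ20) were calculated, in nmol/kg ± SEM, n ≥ 4 (2 or 3 where footnoted).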

[9] = organism: Canis familiaris; test: Ratio of MAP ED delta20 to that of IUP ED delta5
[10] = target: T5, Alpha-2A adrenergic receptor (Rattus norvegicus) (UniProt P22909); test: Efficacy relative to clonidine to constrict tissue containing the alpha-2A adrenergic receptor in rat prostatic vas deferens
T5 sequence (whole entry): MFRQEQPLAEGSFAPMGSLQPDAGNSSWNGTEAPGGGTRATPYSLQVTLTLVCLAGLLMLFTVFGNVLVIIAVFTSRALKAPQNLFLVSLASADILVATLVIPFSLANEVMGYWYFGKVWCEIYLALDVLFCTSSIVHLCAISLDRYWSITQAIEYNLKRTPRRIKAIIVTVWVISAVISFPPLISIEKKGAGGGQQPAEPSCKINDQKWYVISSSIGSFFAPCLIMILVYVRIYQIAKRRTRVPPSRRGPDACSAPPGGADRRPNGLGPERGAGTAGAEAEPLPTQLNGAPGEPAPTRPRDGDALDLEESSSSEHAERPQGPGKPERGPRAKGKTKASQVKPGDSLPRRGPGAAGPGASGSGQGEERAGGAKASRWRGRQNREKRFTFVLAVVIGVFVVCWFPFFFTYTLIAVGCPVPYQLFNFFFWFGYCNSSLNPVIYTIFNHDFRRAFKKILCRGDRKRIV

With CCS(=O)(=O)Nc1cccc(CC2CCCN2)c1 (stereo not given) the Efficacy [1] was 17%, the pD2 [2] was 4.44 and the Ki [3] was 0.501 µM. It also gave a Ki [4] greater than 10 µM, a Ki [5] of 0.708 µM and a Selectivity [6] greater than 10. The Selectivity [7] was 1.
For CS(=O)(=O)Nc1ccc(F)c2c1CCCC2c1c[nH]cn1 (stereo not given), the Efficacy [1] was 64%, the pD2 [2] was 5.31 and the Ki [4] was greater than 10 µM. For the same compound, the “ED delta20” value [8] was 632 nM/kg, the Selectivity [6] was greater than 32 and the Selectivity [7] was 10. It also gave a Ratio [9] of 1.
CS(=O)(=O)Nc1ccc(O)c2c1CCCC2c1c[nH]cn1 (stereo not given) gave an Efficacy [1] of 34%, a pD2 [2] of 4.61 and a Ki [3] greater than 10 µM. For the same compound, the Ki [4] was greater than 10 µM, the Selectivity [6] was greater than 14 and the Selectivity [7] was greater than 14.
CS(=O)(=O)Nc1cccc2c1CCCCC2c1c[nH]cn1 (stereo not given) was tested, and the Efficacy [1] was 17%, the pD2 [2] was 4.72 and the Selectivity [6] was greater than 7. The Selectivity [7] was 2.
For O=S(=O)(Nc1cccc2c1CCCC2c1c[nH]cn1)C1CC1 (stereo not given), the Efficacy [1] was 51%, the pD2 [2] was 5.25 and the Ki [3] was 2.69 µM. For the same compound, the Ki [4] was greater than 10 µM, the Ki [5] was 0.537 µM and the Selectivity [6] was greater than 19. For the same compound, the Selectivity [7] was 5.
CCS(=O)(=O)Nc1cccc2c1COC2c1c[nH]cn1 (stereo not given) gave a Ki [3] greater than 10 µM, a Ki [4] greater than 10 µM and a Selectivity [6] of 10. For the same compound, the Selectivity [7] was 10.
With CS(=O)(=O)Nc1cccc2c1CCC[C@H]2c1c[nH]cn1 the Efficacy [1] was 84%, the “ED delta20” value [8] was 48.7 nM/kg and the Efficacy [10] was 29%.
For CCS(=O)(=O)Nc1cc(C2CCCCC2)cc2c1CCCC2c1c[nH]cn1 (stereo not given), the Selectivity [6] was 3 and the Selectivity [7] was 2.
Work on CCS(=O)(=O)Nc1cccc2c1CCCC2c1c[nH]c(C)n1 (stereo not given) yielded a Ki [3] greater than 10 µM, a Ki [4] greater than 10 µM and a Selectivity [6] greater than 10. For the same compound, the Selectivity [7] was greater than 10.
Compound CCS(=O)(=O)Nc1cccc(Sc2c[nH]cn2)c1 has a Ki [3] greater than 10 µM, a Ki [4] greater than 10 µM and a Ki [5] greater than 10 µM.
CS(=O)(=O)Nc1ccc(Cl)c2c1CCCC2c1c[nH]cn1 (stereo not given) was tested, and the Efficacy [1] was 41%, the pD2 [2] was 4.35 and the Ki [4] was greater than 10 µM. It also gave a Selectivity [6] greater than 20 and a Selectivity [7] of 6.
CC(C)S(=O)(=O)Nc1cccc2c1CCCC2c1c[nH]cn1 (stereo not given) showed an Efficacy [1] of 74%, a pD2 [2] of 5.17 and a Ki [3] of 2.04 µM. The Ki [4] was greater than 10 µM, the Ki [5] was 1.15 µM and the Selectivity [6] was greater than 9. For the same compound, the Selectivity [7] was 2.
For CCS(=O)(=O)Nc1cccc2c1SCCC2c1c[nH]cn1 (stereo not given), the Ki [3] was greater than 10 µM, the Ki [4] was greater than 10 µM and the Selectivity [6] was 10. It also gave a Selectivity [7] of 10.
CCS(=O)(=O)Nc1cccc2c1CCCC2CNC (stereo not given) gave a Ki [3] greater than 10 µM, a Ki [4] greater than 10 µM and a Ki [5] of 1.38 µM. It also gave a Selectivity [6] greater than 7 and a Selectivity [7] greater than 7.
For CCS(=O)(=O)Nc1cccc(CC2CN=CN2)c1 (stereo not given), the Ki [3] was 6.46 µM, the Ki [4] was 10 µM and the Ki [5] was greater than 10 µM.
Compound CCCS(=O)(=O)Nc1cccc2c1CCCC2c1c[nH]cn1 (stereo not given) has a Ki [3] greater than 10 µM, a Ki [4] greater than 10 µM and a Ki [5] of 1.7 µM. The Selectivity [6] was greater than 6 and the Selectivity [7] was greater than 6.
In the case of CCS(=O)(=O)Nc1cccc(S(=O)(=O)c2c[nH]cn2)c1, the Ki [3] is reported as greater than 10 µM, the Ki [4] is reported as greater than 10 µM and the Ki [5] is reported as greater than 10 µM.
In the case of Cc1ccc(NS(C)(=O)=O)c2c1C(c1c[nH]cn1)CCC2 (stereo not given), the Efficacy [1] is reported as 35%, the pD2 [2] is reported as 4.4 and the Ki [4] is reported as greater than 10 µM. For the same compound, the Selectivity [6] was greater than 26 and the Selectivity [7] was 7.
CC(c1cccc(NS(C)(=O)=O)c1)c1c[nH]cn1 (stereo not given) was tested, and the Efficacy [1] was 92%, the pD2 [2] was 5.38 and the Ki [4] was greater than 10 µM. The “ED delta20” value [8] was 234 nM/kg, the Selectivity [6] was 10 and the Selectivity [7] was 1. It also gave a Ratio [9] of 3.4.
For CCS(=O)(=O)Nc1cc(F)cc2c1CCCC2c1c[nH]cn1 (stereo not given), the Ki [3] was 3.63 µM, the Ki [4] was greater than 10 µM and the Ki [5] was 0.0832 µM. For the same compound, the Selectivity [6] was greater than 121 and the Selectivity [7] was 44.
With CCS(=O)(=O)Nc1cccc(-c2c[nH]cn2)c1 the Ki [3] was greater than 10 µM, the Ki [4] was greater than 10 µM and the Ki [5] was greater than 10 µM.
Compound CCS(=O)(=O)Nc1cccc2c1CCCC2(O)c1c[nH]cn1 (stereo not given) has a Ki [3] greater than 10 µM, a Ki [4] greater than 10 µM and a Ki [5] greater than 10 µM. For the same compound, the Selectivity [6] was 1 and the Selectivity [7] was 1.
For Cn1cncc1C1CCCc2c(NS(C)(=O)=O)cccc21 (stereo not given), the Ki [3] was greater than 10 µM, the Ki [4] was greater than 10 µM and the Ki [5] was greater than 10 µM.
Compound CCS(=O)(=O)Nc1cccc(Cc2c[nH]cn2)c1C has an Efficacy [1] of 69%, a Ki [3] of 1 µM and a Ki [4] of 8.13 µM. For the same compound, the Ki [5] was 0.129 µM, the “ED delta20” value [8] was 202 nM/kg and the Selectivity [6] was 60. The Selectivity [7] was 8 and the Ratio [9] was 5.6.
For CCS(=O)(=O)Nc1cccc(NC2=NCCN2)c1, the Ki [3] was 0.355 µM, the Ki [4] was greater than 10 µM and the Ki [5] was 2.95 µM. It also gave a Selectivity [6] greater than 3 and a Selectivity [7] of less than 0.04.
